This note sets out measurements from ChEMBL document CHEMBL1151985, “Cytotoxic and antiplasmodial xanthones from Pentadesma butyracea” (J Nat Prod, 2009).

The IC50 is the concentration at which inhibition is half-maximal.

≈ marks a conversion by molar mass, not a printed value. Calls of active or inactive are those of the source. The calls are words filed in the database; no cut-off is given here.

One assay concerns MCF7. Put plainly: Cytotoxicity against human MCF7 cells assessed as [3H]hypoxanthin incorporation after 24 to 72 hrs. The class given is functional, cell-based. A digest of the protocol: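 MCF-7 cells kept as for the parasite culture but with 5% fetal calf serum in place of 5% human serum. Seeded at 2 × 10^4 cells/well, then exposed to compound. Growth read by [3H]-hypoxanthine incorporation after 24 and 72 h incubation, run as for the P. falciparum assay: plates frozen and thawed, harvested on glass fibre filters, beta-counted. IC50 from linear least-squares regression. Doxorubicin as positive control.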

Assay [1] in a line: Ratio IC50 for human MCF7 cells to IC50 for chloroquine-resistant Plasmodium falciparum FcB1. The class given is functional.
The test system of the next assay is Plasmodium falciparum. Kind of assay: Antiplasmodial activity […] against chloroquine-resistant Plasmodium falciparum FcB1 by [3H]hypoxanthine uptake. The class given is functional, organism-based. Particulars: FcB1/Columbia. A digest of the protocol: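 P. falciparum cultured continuously and synchronized by 5% D-sorbitol lysis. Parasites incubated with compound for 48 h, with [3H]-hypoxanthine added 24 h before freezing. Plates freeze-thawed, harvested onto glass fibre filters, and incorporation read by beta counting. IC50 from linear least-squares regression; chloroquine as positive control.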

As to `CC(C)=CCc1c(O)cc2oc3c(CC=C(C)C)c(O)c4c(c3c(=O)c2c1O)CC(O)C(C)(C)O4` (centres undefined), the result in the assay with MCF7 was Active.
Consider `COc1c(O)cc2oc3cc(O)cc(O)c3c(=O)c2c1C/C=C(\C)CCC=C(C)C` [RUBRAXANTHONE], for which the “Ratio IC50” value in assay [1] was 0.76. Besides, the values for the IC50 in the assay on MCF7 and with Plasmodium falciparum were 2.6 µg/mL (≈ 6.33 µM) and 3.4 µg/mL (≈ 8.28 µM), respectively.
For `COc1c(O)cc2oc3cc(O)cc(O)c3c(=O)c2c1CC=C(C)CCCC(C)(C)O` [BUTYRAXANTHONE D], in that order: below 0.13, 1.3 µg/mL (≈ 3.03 µM) and 10 µg/mL (≈ 23.3 µM).
On the same counts, the results for `COc1c(O)cc2oc3cc(O)c(C/C=C(\C)CCC=C(C)C)c(O)c3c(=O)c2c1CC=C(C)C` [BUTYRAXANTHONE A] are 1.17, 3.5 µg/mL (≈ 7.31 µM) and 3 µg/mL (≈ 6.27 µM).
Turning to `CC(C)=CCc1c(O)cc2oc3c(CC=C(C)C)c(O)c(O)c(CC=C(C)C)c3c(=O)c2c1O` [GARCINONE E], the “Ratio IC50” value in assay [1] is on record as 0.54. Also, the IC50 with MCF7 was found to be 1.5 µg/mL (≈ 3.23 µM); in the assay with Plasmodium falciparum, 2.8 µg/mL (≈ 6.03 µM).
As for `CC(C)=CCc1c(O)c(O)c(CC=C(C)C)c2c(=O)c3c(O)c4c(cc3oc12)OC(C)(C)C=C4` [BUTYRAXANTHONE B], the “Ratio IC50” value in assay [1] is on record as 1.22. In addition, the IC50 in the assay on MCF7 amounted to 3.3 µg/mL (≈ 7.13 µM); in the assay with Plasmodium falciparum, 2.7 µg/mL (≈ 5.84 µM).
For `COc1c(O)cc2oc3cc(O)c(CC=C(C)C)c(O)c3c(=O)c2c1CC=C(C)C` [MANGOSTIN], in that order: 1.21, 3.5 µg/mL (≈ 8.53 µM) and 2.9 µg/mL (≈ 7.07 µM).
For `CC(C)=CCc1c(O)c(CC=C(C)C)c2oc3c(O)ccc(O)c3c(=O)c2c1O` [GARTANIN], in that order: 0.39, 1.2 µg/mL (≈ 3.03 µM) and 3.1 µg/mL (≈ 7.82 µM).
For `CC(C)=CCc1c(O)cc2oc3c(CC=C(C)C)c(O)c4c(c3c(=O)c2c1O)C=CC(C)(C)O4` [TOVOPHYLLINE A], the “Ratio IC50” value in assay [1] is 0.93. Also, the IC50 in the assay on MCF7 is 2.6 µg/mL (≈ 5.62 µM); in the assay with Plasmodium falciparum, 2.8 µg/mL (≈ 6.05 µM).
For `COc1c(O)cc2oc3cc4c(c(O)c3c(=O)c2c1CC=C(C)C)C=CC(C)(C)O4` [MANGOSTANIN], in that order: below 2.05, 3.9 µg/mL (≈ 9.55 µM) and above 1.9 µg/mL.
On to `CCN(CC)CCCC(C)Nc1ccnc2cc(Cl)ccc12` (centres undefined) [CHLOROQUINE], for which, in the assay on MCF7, the half-inhibitory concentration (IC50) is above 100 µg/mL.
